Common to all, as to format: functional
For one assay, the system named is Candida albicans. Kind of assay: Antimicrobial activity against Candida albicans ATCC 90028 after 24 hrs by broth dilution technique. The settings on record: ATCC 90028, 24 h. The gist of the method:
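Broth dilution in trypticase soy broth, series from 500 to 1.95 µg/mL. Incubation at 37 °C for 24 h. MIC taken as lowest concentration with no visible growth. Amphotericin B served as antifungal positive control.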
In general terms: Broth dilution looks for growth in wells or tubes with falling amounts of substance.

A further assay has as its system Plutella xylostella. Kind of assay: Insecticidal activity against Plutella xylostella treated as topical application.
Another assay has as its system Escherichia coli. Kind of assay: Antimicrobial activity against Escherichia coli ATCC 25922 after 24 hrs by broth dilution technique. The gist of the method: (§1)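 Serial dilutions in trypticase soy broth spanning 500 to 1.95 µg/mL, tested by broth dilution; tubes incubated 37 °C for 24 h. MIC taken as lowest concentration tube with no visible organism growth. Gentamycin served as antibacterial positive control.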

The next assay relates to Staphylococcus aureus. Kind of assay: Antimicrobial activity against Staphylococcus aureus ATCC 25923 after 24 hrs by broth dilution technique. The gist of the method: as §1
The next assay deals with Pseudomonas aeruginosa. Kind of assay: Antimicrobial activity against Pseudomonas aeruginosa ATCC 27853 after 24 hrs by broth dilution technique. The gist of the method: as §1

Converted amounts (≈) assume the structure as drawn.

As usually defined, the MFC is the lowest tested concentration that kills the fungus rather than only halting it. A word on the LC50: it is the concentration that kills 50% of the test population. Low values mean a more lethal substance, high ones a less lethal substance. By MBC is commonly meant the smallest concentration meeting the test's criterion for killing. Low readings indicate more potent killing, high ones less potent killing. In general, MIC refers to the smallest concentration in the dilution series that meets the test's criterion for growth inhibition. Higher therefore signals a less susceptible organism.

Compound `C[C@@H]1[C@H](O)[C@@H](C)/C=C/C=C/C=C/C=C/C=C/C=C/C=C/[C@H](O[C@@H]2O[C@H](C)[C@@H](O)[C@H](N)[C@@H]2O)C[C@@H]2O[C@](O)(C[C@@H](O)C[C@@H](O)[C@H](O)CC[C@@H](O)C[C@@H](O)CC(=O)O[C@H]1C)C[C@H](O)[C@H]2C(=O)O` [AMPHOTERICIN B] came in with an MFC in the assay on Candida albicans of 0.7 µg/mL (≈ 0.758 µM).
In turn, `CNC(=O)ON=C(C)SC` [METHOMYL] returned an LC50 with Plutella xylostella of 1840 µg/mL (≈ 11300 µM).
In the assay on Plutella xylostella, `C[C@@H]1C[C@H](C[C@@H](C)[C@H]2CCCCN3CCC[C@@H]23)OC1=O` [STEMAPHYLLINE] gave a 50% lethal concentration (LC50) of 1820 µg/mL (≈ 6530 µM). The MBC came out at 125 µg/mL (≈ 447 µM) against Escherichia coli (ATCC 25922, 24 h); 250 µg/mL (≈ 895 µM) with Staphylococcus aureus (ATCC 25923, 24 h); 125 µg/mL (≈ 447 µM) in the assay with Pseudomonas aeruginosa (ATCC 27853, 24 h). Further, the MIC against Escherichia coli (ATCC 25922, 24 h) was determined as 62.5 µg/mL (≈ 224 µM); with Staphylococcus aureus (ATCC 25923, 24 h), 125 µg/mL (≈ 447 µM); in the assay on Pseudomonas aeruginosa (ATCC 27853, 24 h) it was 62.5 µg/mL (≈ 224 µM); against Candida albicans it was 125 µg/mL (≈ 447 µM). The compound further returned an MFC in the assay with Candida albicans of 125 µg/mL (≈ 447 µM).
For the compound GENTAMICIN, the results for the MBC against Escherichia coli, with Staphylococcus aureus and in the assay with Pseudomonas aeruginosa were 5.62 µg/mL, 22.5 µg/mL and 1.46 µg/mL, respectively. The figures for the MIC in the assay with Escherichia coli, in the assay with Staphylococcus aureus and in the assay with Pseudomonas aeruginosa were 5.62 µg/mL, 5.62 µg/mL and 0.35 µg/mL, respectively.

The values are drawn from ChEMBL document CHEMBL1151949, “Alkaloids from the roots of Stemona aphylla” (2009).
